≈ marks a conversion by molar mass, not a printed value. Calls of active or inactive are those of the source. The rule behind the calls is not given here.
Experiments:
Candida parapsilosis = assay: Antifungal activity against Candida parapsilosis 22019 after 24 hrs by spectrophotometric analysis; format: functional; details: Lodderomyces parapsilosis, 22019, 24 h
Method in brief: (§1)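 Broth microdilution in RPMI 1640, inoculum 5×10^3 CFU/mL, compounds from 6.4 mg/mL DMSO stocks, 35 ℃ for 24 h. Growth read as OD600; MIC80 taken as lowest concentration giving 80% growth inhibition. Triplicate.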

Candida albicans [1] = assay: Antibiofilm activity against Candida albicans SC5314 assessed inhibition of cellular surface hydrophobicity at 0.2 to 1.6 ug/ml incubated for 24 hrs; format: functional, organism-based
Method in brief: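 Biofilms treated with compound for 24 h were detached and resuspended in PBS to OD600 1.0. Suspension was vortexed with octane (4:1 by volume) for 3 min, then left 3 min at room temperature to separate. Aqueous-phase OD600 was compared with a no-octane control as (control − overlay)/control × 100%. Three replicates per group across three independent experiments.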

Candida albicans [2] = assay: Antifungal activity against fluconazole-resistant Candida albicans clinical isolate 1010 after 24 hrs by spectrophotometric analysis; format: functional; details: isolate 1010, 24 h
Method in brief: (§2)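 Broth microdilution (MIC80) against fluconazole-resistant clinical C. albicans isolates from a Shanghai hospital. Strains were grown in YPD at 30 ℃. Compounds came from 6.4 mg/mL DMSO stocks and were tested over a concentration series on 5×10^3 CFU/mL inoculum in RPMI 1640 at 35 ℃ for 24 h. OD600 was read; MIC80 is the lowest concentration giving 80% growth inhibition. Done in triplicate.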

Candida albicans [3] = assay: Antifungal activity against Candida albicans SC5314 after 24 hrs by spectrophotometric analysis; format: functional; details: SC5314, 24 h; method in brief: as §1
Candida albicans [4] = assay: Antibiofilm activity against Candida albicans SC5314 assessed down regulation of CEK1 gene at 0.4 ug/ml after 1 hr by qRT-PCR analysis; format: functional, organism-based
Method in brief: (§3)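 Biofilm grown in dishes with 0.4 µg/mL compound or DMSO control for 1 h; total RNA isolated and transcripts quantified by real-time RT-PCR. Normalized to 18S rRNA, expressed as fold change vs untreated SC5314. Mean ± SD of three independent experiments.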

Candida albicans [5] = assay: Antibiofilm activity against Candida albicans SC5314 assessed down regulation of ALS3 gene at 0.4 ug/ml after 1 hr by qRT-PCR analysis; format: functional, organism-based; method in brief: as §3
Candida albicans [6] = assay: Antifungal activity against fluconazole-resistant Candida albicans clinical isolate 032 after 24 hrs by spectrophotometric analysis; format: functional; details: isolate 032, 24 h; method in brief: as §2
Candida albicans [7] = assay: Antibiofilm activity against Candida albicans SC5314 assessed down regulation of CPH1 gene at 0.4 ug/ml after 1 hr by qRT-PCR analysis; format: functional, organism-based; method in brief: as §3
Candida albicans [8] = assay: Antibiofilm activity against Candida albicans SC5314 cultured in SLAD media assessed inhibition of yeast-to-hypha morphological transition after 3 hrs; format: functional, organism-based
Method in brief: (§4)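 Hyphal induction in Lee's (pH 6.8), Spider, SLAD or RPMI 1640 medium with compound; morphology assessed by microscopy.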

CAPAN-1 = assay: Cytotoxicity against human Capan1 cells assessed as cell growth inhibition after 48 hrs by CCK8 assay; format: cell-based; details: CAPAN-1, 48 h
Candida albicans [9] = assay: Antifungal activity against Candida albicans SC5314 after 48 hrs by spectrophotometric analysis; format: functional; details: SC5314, 48 h
Nannizzia gypsea = assay: Antifungal activity against Microsporum gypseum Cmccfmza after 24 hrs by spectrophotometric analysis; format: functional; method in brief: as §1
Candida albicans [10] = assay: Antibiofilm activity against Candida albicans SC5314 assessed down regulation of RAS1 gene at 0.4 ug/ml after 1 hr by qRT-PCR analysis; format: functional, organism-based; method in brief: as §3
Candida albicans [11] = assay: Antibiofilm activity against Candida albicans SC5314 cultured in Spider media assessed inhibition of yeast-to-hypha morphological transition after 3 hrs; format: functional, organism-based; method in brief: as §4
Trichophyton rubrum = assay: Antifungal activity against Trichophyton rubrum Cmccftla after 24 hrs by spectrophotometric analysis; format: functional; method in brief: as §1
Aspergillus fumigatus = assay: Antifungal activity against Aspergillus fumigatus 07544 after 24 hrs by spectrophotometric analysis; format: functional; details: Aspergillus fumigatus, 07544, 24 h; method in brief: as §1
Candida albicans [12] = assay: Antifungal activity against fluconazole-resistant Candida albicans isolate Chang7 clinical isolate after 24 hrs by spectrophotometric analysis; format: functional; details: isolate Chang7, 24 h; method in brief: as §2
Candida albicans [13] = assay: Antibiofilm activity against Candida albicans SC5314 cultured in Lee media assessed inhibition of yeast-to-hypha morphological transition after 3 hrs; format: functional, organism-based; method in brief: as §4
Candida albicans [14] = assay: Antifungal activity against Candida albicans infected in Sprague-Dawley rat vaginal infection model assessed as reduction in vaginal fungal burden at 1 mg/kg, administered intravaginally on day 1 to day 3 post fungal inoculation measured on day 4; format: functional, organism-based
Method in brief: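 Ovariectomized rats inoculated intravaginally with 0.1 mL of 1×10^7 CFU/mL C. albicans on days 10, 11 and 12 after surgery. Compound in saline with 1% DMSO (2, 4, 8 mg/mL) given intravaginally on days 1–3 post-inoculation. On day 4, 100 µL vaginal fluid plated on chloramphenicol SDA agar for CFU counts.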

Candida albicans [15] = assay: Antibiofilm activity against Candida albicans SC5314 cultured in RPMI 1640 media assessed inhibition of yeast-to-hypha morphological transition after 3 hrs; format: functional, organism-based; method in brief: as §4
Candida albicans [16] = assay: Antifungal activity against fluconazole-resistant Candida albicans isolate J38 clinical isolate after 24 hrs by spectrophotometric analysis; format: functional; details: isolate J38, 24 h; method in brief: as §2
Candida albicans [17] = assay: Antibiofilm activity against Candida albicans SC5314 assessed inhibition of yeast-to-hypha morphological transition at 0.5 ug/ml after 3 hrs; format: functional, organism-based
Method in brief: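 Yeast-to-hypha transition in YPD with 10% (v/v) FBS across compound concentrations; cell morphology photographed after 3 h at 37°C.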

Candida albicans [18] = assay: Antibiofilm activity against Candida albicans SC5314 assessed down regulation of EAP1 gene at 0.4 ug/ml after 1 hr by qRT-PCR analysis; format: functional, organism-based; method in brief: as §3
Staphylococcus aureus [19] = assay: Antibacterial activity against Staphylococcus aureus Mu50 after 24 hrs; format: functional; details: Mu50, 24 h
Candida albicans [20] = assay: Antibiofilm activity against Candida albicans SC5314 assessed down regulation of CYR1 gene at 0.4 ug/ml after 1 hr by qRT-PCR analysis; format: functional, organism-based; method in brief: as §3
Candida albicans [21] = assay: Antibiofilm activity against Candida albicans SC5314 assessed as disruption of biofilm formation at 0.8 ug/ml after 24 hrs by scanning electron microscopic analysis; format: functional, organism-based
Method in brief: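 Biofilm SEM: cells adhered to poly-L-lysine-coated glass disks, 90 min static at 37°C; non-adherent cells removed, then grown in fresh RPMI 1640 with compound at 37°C for 24 h. Fixed in 2% glutaraldehyde in 0.15 M sodium cacodylate (pH 7.2) for 2 h, graded ethanol dehydration, dried 1 h, gold-coated and imaged by SEM.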

Cryptococcus neoformans = assay: Antifungal activity against Cryptococcus neoformans 32609 after 24 hrs by spectrophotometric analysis; format: functional; details: Cryptococcus neoformans, 32609, 24 h; method in brief: as §1
Candida albicans [22] = assay: Antibiofilm activity against Candida albicans SC5314 assessed down regulation of ECE1 gene at 0.4 ug/ml after 1 hr by qRT-PCR analysis; format: functional, organism-based; method in brief: as §3
Candida albicans [23] = assay: Antibiofilm activity against Candida albicans SC5314 assessed down regulation of HWP1 gene at 0.4 ug/ml after 1 hr by qRT-PCR analysis; format: functional, organism-based; method in brief: as §3
Staphylococcus aureus [24] = assay: Antibacterial activity against Staphylococcus aureus NRS271 after 24 hrs; format: functional; details: NRS271, 24 h
Candida albicans [25] = assay: Antibiofilm activity against Candida albicans SC5314 assessed down regulation of HGC1 gene at 0.4 ug/ml after 1 hr by qRT-PCR analysis; format: functional, organism-based; method in brief: as §3

SMILES	MIC80 (Candida parapsilosis) [µg/mL]	Activity (Candida albicans [1])	MIC80 (Candida albicans [2]) [µg/mL]	MIC80 (Candida albicans [3]) [µg/mL]	Activity (Candida albicans [4])	Activity (Candida albicans [5])	MIC80 (Candida albicans [6]) [µg/mL]	Activity (Candida albicans [7])	Activity (Candida albicans [8])	IC50 (CAPAN-1) [µM]	MIC80 (Candida albicans [9]) [µg/mL]	MIC80 (Nannizzia gypsea) [µg/mL]	Activity (Candida albicans [10])	Activity (Candida albicans [11])	MIC80 (Trichophyton rubrum) [µg/mL]	MIC80 (Aspergillus fumigatus) [µg/mL]	MIC80 (Candida albicans [12]) [µg/mL]	Activity (Candida albicans [13])	Activity (Candida albicans [14])	Activity (Candida albicans [15])	further results
CCc1ccnc2c1C(=O)c1sc([N+](=O)[O-])cc1C2=O	1 (≈ 3.47 µM)	Active	0.25 (≈ 0.867 µM)	0.5 (≈ 1.73 µM)	Active	Active	0.5 (≈ 1.73 µM)	Active	Dose-dependent effect	> 100	0.25 (≈ 0.867 µM)	2 (≈ 6.94 µM)	Active	Dose-dependent effect	0.5 (≈ 1.73 µM)	4 (≈ 13.9 µM)	0.25 (≈ 0.867 µM)	Dose-dependent effect	Active	Dose-dependent effect	MIC80 (Candida albicans [16]): 0.25 µg/mL (≈ 0.867 µM); Activity (Candida albicans [17]): Active; Activity (Candida albicans [18]): Active; MIC80 (Staphylococcus aureus [19]): > 128 µg/mL; Activity (Candida albicans [20]): Active; Activity (Candida albicans [21]): Active; MIC80 (Cryptococcus neoformans): 1 µg/mL (≈ 3.47 µM); Activity (Candida albicans [22]): Active; Activity (Candida albicans [23]): Active; MIC80 (Staphylococcus aureus [24]): > 128 µg/mL; Activity (Candida albicans [25]): Active
CCCc1ccnc2c1C(=O)c1sc([N+](=O)[O-])cc1C2=O	0.5 (≈ 1.65 µM)	Active	0.5 (≈ 1.65 µM)	0.5 (≈ 1.65 µM)	Active	Active	1 (≈ 3.31 µM)	Active	Dose-dependent effect	> 100	0.5 (≈ 1.65 µM)	2 (≈ 6.62 µM)	Active	Dose-dependent effect	2 (≈ 6.62 µM)	4 (≈ 13.2 µM)	1 (≈ 3.31 µM)	Dose-dependent effect	Active	Dose-dependent effect	MIC80 (Candida albicans [16]): 1 µg/mL (≈ 3.31 µM); Activity (Candida albicans [17]): Active; Activity (Candida albicans [18]): Active; MIC80 (Staphylococcus aureus [19]): > 128 µg/mL; Activity (Candida albicans [20]): Active; Activity (Candida albicans [21]): Active; MIC80 (Cryptococcus neoformans): 1 µg/mL (≈ 3.31 µM); Activity (Candida albicans [22]): Active; Activity (Candida albicans [23]): Active; MIC80 (Staphylococcus aureus [24]): > 128 µg/mL; Activity (Candida albicans [25]): Active

From ChEMBL document CHEMBL4138161, “Discovery of simplified sampangine derivatives as novel fungal biofilm inhibitors” (Eur J Med Chem, 2018)
